# Data reported in ChEMBL document CHEMBL3616399, “Design, synthesis, and structure-activity relationship studies of novel thienopyrrolidone derivatives with strong antifungal activity against Aspergillus fumigates” (Eur J Med Chem, 2015).
# Columns and labels:
# [1] = test system: Nakaseomyces glabratus; assay: Antifungal activity against Candida glabrata 537 after 24 hrs by serial dilution method; type: functional; conditions: Nakaseomyces glabratus, 537, 24 h
# How it was run: (§1)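 MIC by broth serial dilution per NCCLS/CLSI (M27-A3 yeasts, M38-A2 filamentous) in 96-well plates; ATCC strains plus clinical isolates; C. parapsilosis 22019 run as quality-control strain in every assay. Compounds dissolved in DMSO, serially diluted in growth medium; incubation 35 °C; MIC read at 24 h (Candida), 48 h (A. fumigatus), 72 h (C. neoformans).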
# [2] = test system: Candida albicans; assay: Antifungal activity against Candida albicans Y0109 after 24 hrs by serial dilution method; type: functional; conditions: Y0109, 24 h; how it was run: as §1
# [3] = test system: Candida albicans; assay: Antifungal activity against Candida albicans SC5314 after 24 hrs by serial dilution method; type: functional; conditions: SC5314, 24 h; how it was run: as §1
# [4] = test system: Candida parapsilosis; assay: Antifungal activity against Candida parapsilosis 22019 after 24 hrs by serial dilution method; type: functional; conditions: Lodderomyces parapsilosis, 22019, 24 h; how it was run: as §1
# [5] = test system: Cryptococcus neoformans; assay: Antifungal activity against Cryptococcus neoformans 32609 after 72 hrs by serial dilution method; type: functional; conditions: Cryptococcus neoformans, 32609, 72 h; how it was run: as §1
# [6] = test system: Aspergillus fumigatus; assay: Antifungal activity against Aspergillus fumigatus 7544 after 48 hrs by serial dilution method; type: functional; conditions: Aspergillus fumigatus, 7544, 48 h; how it was run: as §1
# [7] = test system: Liver microsome; assay: Intrinsic clearance in human liver microsomes assessed per mg of protein at 0.1 uM measured up to 60 mins by MS analysis; conditions: 1 h
Compound,MIC [1] [µg/mL],MIC [2] [µg/mL],MIC [3] [µg/mL],MIC [4] [µg/mL],MIC [5] [µg/mL],MIC [6] [µg/mL],CLH [7] [µL/min/mg]
C[C@@H](N1CCn2nc(-c3ccc(C#N)nc3)nc2C1)[C@](O)(Cn1cncn1)c1ccc(F)cc1F,0.0156,0.0156,0.0156,0.0156,0.0625,2,–
C[C@@H](N1CCc2nc(-c3cncnc3)sc2C1)[C@](O)(Cn1cncn1)c1ccc(F)cc1F,0.0625,0.0625,0.0312,0.0625,0.0625,2,–
C[C@@H](N1CCc2sc(-c3ccncc3)cc2C1)[C@](O)(Cn1cncn1)c1ccc(F)cc1F,4,0.5,0.25,0.5,0.5,> 32,–
C[C@@H](N1CCc2cc(-c3cncnc3)sc2C1)[C@](O)(Cn1cncn1)c1ccc(F)cc1F,1,0.125,0.25,0.125,0.125,32,–
C[C@@H](N1Cc2sc(Br)cc2C1=O)[C@](O)(Cn1cncn1)c1ccc(F)cc1F,0.125,0.0625,0.0312,0.0625,0.125,32,–
C[C@@H](N1Cc2sc(-c3ccccc3)cc2C1=O)[C@](O)(Cn1cncn1)c1ccc(F)cc1F,0.0625,0.0312,0.0156,0.0312,0.0625,32,–
C[C@@H](N1Cc2sc(-c3ccncc3)cc2C1=O)[C@](O)(Cn1cncn1)c1ccc(F)cc1F,0.0625,0.0156,0.0156,0.0312,0.0156,> 64,–
C[C@@H](N1Cc2sc(-c3cccnc3)cc2C1=O)[C@](O)(Cn1cncn1)c1ccc(F)cc1F,0.0156,0.0156,0.0156,0.0156,0.0156,16,–
C[C@@H](N1Cc2sc(-c3cncnc3)cc2C1=O)[C@](O)(Cn1cncn1)c1ccc(F)cc1F,0.0156,0.0156,0.0156,0.0156,0.0078,32,–
C[C@@H](N1Cc2sc(-c3ccc(C#N)nc3)cc2C1=O)[C@](O)(Cn1cncn1)c1ccc(F)cc1F,0.0625,0.0156,0.0156,0.0156,0.0156,32,–
COc1ccc(-c2cc3c(s2)CN([C@H](C)[C@](O)(Cn2cncn2)c2ccc(F)cc2F)C3=O)cn1,0.0156,0.0156,0.0156,0.0156,0.0156,64,–
C[C@@H](N1Cc2sc(-c3cncc(F)c3)cc2C1=O)[C@](O)(Cn1cncn1)c1ccc(F)cc1F,0.0625,0.0156,0.0078,0.0156,0.0078,> 64,–
COc1ncc(-c2cc3c(s2)CN([C@H](C)[C@](O)(Cn2cncn2)c2ccc(F)cc2F)C3=O)cn1,0.0156,0.0156,0.0156,0.0156,0.0156,16,–
C[C@@H](N1Cc2cc(Br)sc2C1=O)[C@](O)(Cn1cncn1)c1ccc(F)cc1F,0.0625,0.0156,0.0156,0.0156,0.0625,0.25,5
C[C@@H](N1Cc2cc(-c3ccccc3)sc2C1=O)[C@](O)(Cn1cncn1)c1ccc(F)cc1F,0.125,0.0312,0.0156,0.0625,0.0625,8,–
Cc1ccc(-c2cc3c(s2)C(=O)N([C@H](C)[C@](O)(Cn2cncn2)c2ccc(F)cc2F)C3)cc1,0.0625,0.0312,0.0312,0.0625,0.0625,4,–
Cc1cccc(-c2cc3c(s2)C(=O)N([C@H](C)[C@](O)(Cn2cncn2)c2ccc(F)cc2F)C3)c1,0.0625,0.0625,0.0625,0.125,0.125,4,–
COc1ccc(-c2cc3c(s2)C(=O)N([C@H](C)[C@](O)(Cn2cncn2)c2ccc(F)cc2F)C3)cc1,0.0625,0.0156,0.0156,0.0625,0.0625,4,–
COc1cccc(-c2cc3c(s2)C(=O)N([C@H](C)[C@](O)(Cn2cncn2)c2ccc(F)cc2F)C3)c1,0.125,0.0625,0.0625,0.125,0.25,8,–

Compound,MIC [1] [µg/mL],MIC [2] [µg/mL],MIC [3] [µg/mL],MIC [4] [µg/mL],MIC [5] [µg/mL],MIC [6] [µg/mL],CLH [7] [µL/min/mg]
C[C@@H](N1Cc2cc(-c3ccc(Cl)cc3)sc2C1=O)[C@](O)(Cn1cncn1)c1ccc(F)cc1F,0.0625,0.0156,0.0156,0.0625,0.0625,8,–
C[C@@H](N1Cc2cc(-c3cccc(Cl)c3)sc2C1=O)[C@](O)(Cn1cncn1)c1ccc(F)cc1F,0.125,0.0625,0.0156,0.0625,0.125,8,–
C[C@@H](N1Cc2cc(-c3ccc(F)cc3)sc2C1=O)[C@](O)(Cn1cncn1)c1ccc(F)cc1F,0.125,0.0312,0.0156,0.0612,0.0625,4,–
C[C@@H](N1Cc2cc(-c3cccc(F)c3)sc2C1=O)[C@](O)(Cn1cncn1)c1ccc(F)cc1F,0.125,0.0625,0.0156,0.125,0.0625,4,–
C[C@@H](N1Cc2cc(-c3ccc(C#N)cc3)sc2C1=O)[C@](O)(Cn1cncn1)c1ccc(F)cc1F,0.125,0.0156,0.0156,0.0156,0.0156,4,–
C[C@@H](N1Cc2cc(-c3cccc(C#N)c3)sc2C1=O)[C@](O)(Cn1cncn1)c1ccc(F)cc1F,0.125,0.0625,0.0625,0.125,0.125,4,–
C[C@@H](N1Cc2cc(-c3ccncc3)sc2C1=O)[C@](O)(Cn1cncn1)c1ccc(F)cc1F,0.0625,0.0312,0.0156,0.0312,0.0156,1,–
C[C@@H](N1Cc2cc(-c3cccnc3)sc2C1=O)[C@](O)(Cn1cncn1)c1ccc(F)cc1F,0.125,0.0156,0.0156,0.0312,0.0312,4,–
C[C@@H](N1Cc2cc(-c3cncnc3)sc2C1=O)[C@](O)(Cn1cncn1)c1ccc(F)cc1F,0.125,0.0156,0.0312,0.0625,0.0312,4,–
C[C@@H](N1Cc2cc(-c3ccc(C#N)nc3)sc2C1=O)[C@](O)(Cn1cncn1)c1ccc(F)cc1F,0.5,0.0312,0.125,0.125,0.125,8,–
C[C@@H](N1Cc2cc(-c3cncc(C#N)c3)sc2C1=O)[C@](O)(Cn1cncn1)c1ccc(F)cc1F,0.125,0.0312,0.0156,0.0156,0.0312,4,–
COc1ccc(-c2cc3c(s2)C(=O)N([C@H](C)[C@](O)(Cn2cncn2)c2ccc(F)cc2F)C3)cn1,0.125,0.0312,0.0156,0.0312,0.0312,8,–
C[C@@H](N1Cc2cc(-c3ccc(F)nc3)sc2C1=O)[C@](O)(Cn1cncn1)c1ccc(F)cc1F,1,0.25,0.125,0.25,0.25,8,–
C[C@@H](N1Cc2cc(-c3cncc(F)c3)sc2C1=O)[C@](O)(Cn1cncn1)c1ccc(F)cc1F,0.25,0.0312,0.0312,0.0312,0.0312,4,–
COc1ncc(-c2cc3c(s2)C(=O)N([C@H](C)[C@](O)(Cn2cncn2)c2ccc(F)cc2F)C3)cn1,0.25,0.0625,0.0625,0.0625,0.0625,4,–
C[C@@H](n1cnc2cc(Cl)ccc2c1=O)[C@](O)(Cn1cncn1)c1ccc(F)cc1F [ALBACONAZOLE],0.0156,0.0156,0.0078,0.0156,0.0078,0.25,–
OC(Cn1cncn1)(Cn1cncn1)c1ccc(F)cc1F [FLUCONAZOLE],1,0.25,0.25,1,4,> 64,–
C[C@@H](c1ncncc1F)[C@](O)(Cn1cncn1)c1ccc(F)cc1F [VORICONAZOLE],0.0156,0.0156,0.0156,0.0156,0.0156,0.25,–
